Reference: ChEMBL document CHEMBL2176991 (J Med Chem, 2012)
Calls of active or inactive are those of the source. The calls are words filed in the database; no cut-off is given here. Square brackets hold non-standard residues; d marks the D form. Peptide text beside a SMILES is read from it. * marks the point of attachment. X4 = O=C1OC2(c3ccc(O)cc3Oc3cc(O)ccc32)c2cccc(NC(=S)*)c21; βAla = NCCC(=O)O

Columns and labels:
Furin = Furin (Homo sapiens, UniProt P09958); test: Competitive inhibition of human recombinant furin expressed in Drosophila S2 cells using pyroGlu-Arg-Val-Lys-Arg-methyl-coumaryl-7-amide as substrate at pH 7.5 after 60 mins by spectrofluorometric analysis
How it was run: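 Recombinant soluble human furin from S2 medium, tested in 100 mM Hepes pH 7.5, 1 mM CaCl₂, 1 mM β-mercaptoethanol, 1.8 mg/mL BSA; substrate 100 μM, 37 °C, 60 min, kinetic fluorescence read. Inhibitors added at decreasing concentrations. Ki derived from IC50 by Cheng–Prusoff using Km 4.61 μM; three independent experiments.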

[1] = target: T1, Proprotein convertase subtilisin/kexin type 6 (Homo sapiens, UniProt P29122); test: Competitive inhibition of human recombinant PACE4 expressed in Drosophila S2 cells using pyroGlu-Arg-Val-Lys-Arg-methyl-coumaryl-7-amide as substrate at pH 6.5 after 60 mins by spectrofluorometric analysis
T1 sequence (P29122 whole entry): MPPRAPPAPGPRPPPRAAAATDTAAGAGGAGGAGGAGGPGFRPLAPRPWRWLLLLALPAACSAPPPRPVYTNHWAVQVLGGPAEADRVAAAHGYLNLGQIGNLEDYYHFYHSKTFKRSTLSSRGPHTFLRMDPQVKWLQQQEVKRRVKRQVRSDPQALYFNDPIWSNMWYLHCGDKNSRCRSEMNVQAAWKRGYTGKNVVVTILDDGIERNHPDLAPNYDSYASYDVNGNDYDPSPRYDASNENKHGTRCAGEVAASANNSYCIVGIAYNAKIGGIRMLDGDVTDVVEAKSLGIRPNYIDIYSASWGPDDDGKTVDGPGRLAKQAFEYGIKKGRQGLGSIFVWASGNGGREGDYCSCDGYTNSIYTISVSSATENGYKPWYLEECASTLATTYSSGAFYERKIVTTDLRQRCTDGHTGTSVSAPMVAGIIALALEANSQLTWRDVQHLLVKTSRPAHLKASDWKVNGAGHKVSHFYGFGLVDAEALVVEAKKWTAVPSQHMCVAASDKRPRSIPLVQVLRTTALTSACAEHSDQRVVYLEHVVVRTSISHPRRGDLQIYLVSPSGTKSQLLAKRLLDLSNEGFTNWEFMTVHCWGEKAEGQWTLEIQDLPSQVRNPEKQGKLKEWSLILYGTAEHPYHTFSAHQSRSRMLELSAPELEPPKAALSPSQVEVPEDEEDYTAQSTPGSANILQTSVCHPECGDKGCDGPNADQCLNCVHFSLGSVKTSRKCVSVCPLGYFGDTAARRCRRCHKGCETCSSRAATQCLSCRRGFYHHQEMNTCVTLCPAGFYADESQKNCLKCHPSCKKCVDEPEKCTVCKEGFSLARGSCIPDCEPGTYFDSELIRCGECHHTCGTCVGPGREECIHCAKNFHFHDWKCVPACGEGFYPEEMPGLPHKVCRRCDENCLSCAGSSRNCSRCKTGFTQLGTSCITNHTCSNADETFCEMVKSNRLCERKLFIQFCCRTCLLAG
How it was run: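 Soluble human PACE4 purified from S2 conditioned medium, assayed in 20 mM Bis-Tris pH 6.5, 1 mM CaCl₂, 1.8 mg/mL BSA with 100 μM substrate, 37 °C, 60 min. Real-time fluorescence read; inhibitors added at decreasing concentrations. Ki from IC50 by Cheng–Prusoff, Km 3.5 μM. Means of three independent experiments.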

Homo sapiens = organism: Homo sapiens; test: Selectivity ratio of Ki for human recombinant furin to Ki for human recombinant PACE4
DU-145 [2] = test: Cytotoxicity against human DU145 cells assessed as growth inhibition after 72 hrs by MTT assay; type: functional, cell-based; conditions: DU-145, 72 h
How it was run: (§1)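 Cells plated in 96-well format: DU145 and PC3 at 1500/well, LNCaP at 2500/well on poly-lysine. After 24 h, medium was changed and peptide added for 72 h in RPMI 1640 (5% FBS for DU145, 10% for LNCaP and PC3). MTT at 1 mg/mL final for 4 h (DU145, LNCaP) or 6 h (PC3). Formazan dissolved in 2-propanol-HCl and signal normalized to vehicle (water, 0.1% DMSO). IC50 from curve fitting.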

LNCaP [3] = test: Cell cycle arrest in human LNCAP cells assessed as accumulation at G0/G1 phase after 96 hrs by propidium iodide staining-based FACS flow cytometric analysis
LNCaP [4] = test: Cell cycle arrest in human LNCAP cells assessed as accumulation at G0/G1 phase at 100 uM after 96 hrs by propidium iodide staining-based FACS flow cytometric analysis (reference value: 74.3 +/- 0.1 %); type: functional
LNCaP [5] = test: Cell cycle arrest in human LNCAP cells assessed as decrease in accumulation at S phase after 96 hrs by propidium iodide staining-based FACS flow cytometric analysis; type: functional
PC-3 = test: Cytotoxicity against human PC3 cells assessed as growth inhibition after 72 hrs by MTT assay; type: functional, cell-based; how it was run: as §1
LNCaP [6] = test: Cell cycle arrest in human LNCAP cells assessed as accumulation at S phase at 200 uM after 96 hrs by propidium iodide staining-based FACS flow cytometric analysis (reference value: 15.6 +/- 1.3 %); type: functional
LNCaP [7] = test: Cytotoxicity against human LNCAP cells assessed as growth inhibition after 72 hrs by MTT assay; type: functional, cell-based; how it was run: as §1
DU-145 [8] = test: Cellular uptake in human DU145 cells at 10 uM after 1 hr by propidium iodide staining-based FACS flow cytometric analysis; type: ADME, cell-based; conditions: du-145, 1 h
How it was run: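 DU145 cells (4 × 10⁵) incubated 1 h with 10 μM FITC-labeled peptide in serum-free RPMI, then pelleted and washed twice with 0.05% trypsin for 5 min at 37 °C to strip membrane-bound label. Propidium iodide (10 μg/mL, 2 min) used to exclude cells with damaged membranes. At least 10000 events acquired by FACS; uptake reported as geometric mean fluorescence.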

[9] = Stability of the compound in presence of aminopeptidase; type: ADME
LNCaP [10] = test: Cell cycle arrest in human LNCAP cells assessed as accumulation at sub G1 phase at 200 uM after 96 hrs by propidium iodide staining-based FACS flow cytometric analysis (reference value: 0.3 +/- 0.2 %); type: functional
LNCaP [11] = test: Cell cycle arrest in human LNCAP cells assessed as accumulation at G2/M phase at 200 uM after 96 hrs by propidium iodide staining-based FACS flow cytometric analysis (reference value: 10.1 +/- […]); type: functional
LNCaP [12] = test: Cell cycle arrest in human LNCAP cells assessed as accumulation at S phase at 100 uM after 96 hrs by propidium iodide staining-based FACS flow cytometric analysis (reference value: 15.6 +/- 1.3 %); type: functional

Sequence of Furin (P09958 whole entry): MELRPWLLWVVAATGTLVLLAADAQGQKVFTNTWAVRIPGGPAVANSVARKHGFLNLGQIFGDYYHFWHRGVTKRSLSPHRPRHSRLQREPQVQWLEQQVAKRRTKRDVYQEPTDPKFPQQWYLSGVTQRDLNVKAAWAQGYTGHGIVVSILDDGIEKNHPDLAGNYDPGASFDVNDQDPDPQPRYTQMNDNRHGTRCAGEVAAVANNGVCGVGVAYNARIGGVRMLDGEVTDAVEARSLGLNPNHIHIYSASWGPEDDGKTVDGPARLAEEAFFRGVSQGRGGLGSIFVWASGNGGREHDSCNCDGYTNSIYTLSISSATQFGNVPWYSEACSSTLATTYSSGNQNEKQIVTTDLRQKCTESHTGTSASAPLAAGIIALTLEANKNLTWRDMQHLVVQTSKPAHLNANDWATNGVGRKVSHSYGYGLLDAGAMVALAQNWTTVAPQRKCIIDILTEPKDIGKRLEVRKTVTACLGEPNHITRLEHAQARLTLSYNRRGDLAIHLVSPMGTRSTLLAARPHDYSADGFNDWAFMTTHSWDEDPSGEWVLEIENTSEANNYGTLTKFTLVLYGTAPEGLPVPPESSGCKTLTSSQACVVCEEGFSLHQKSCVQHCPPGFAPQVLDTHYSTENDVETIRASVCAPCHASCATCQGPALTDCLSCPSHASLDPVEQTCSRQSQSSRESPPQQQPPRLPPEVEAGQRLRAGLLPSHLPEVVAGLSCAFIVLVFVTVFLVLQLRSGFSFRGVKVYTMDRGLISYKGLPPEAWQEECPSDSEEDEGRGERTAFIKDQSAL

Ratio Ki (Homo sapiens) | Compound | Ki (Furin) [µM] | Ki [1] [µM] | further results
– | CC(=O)N[C@@H](CC(C)C)C(=O)N[C@@H](CC(C)C)C(=O)N[C@@H](CC(C)C)C(=O)N[C@@H](CCCN=C(N)N)C(=O)N[C@H](C(=O)N[C@@H](CCCCN)C(=O)N[C@@H](CCCN=C(N)N)C(N)=O)C(C)C | 0.4 | 0.018 | –
2.2 | CC(C)[C@H](N)C(=O)N[C@@H](CCCCN)C(=O)N[C@@H](CCCCN)C(=O)N[C@@H](CCCNC(=N)N)C(=O)N[C@H](C(=O)N[C@@H](CCCCN)C(=O)N[C@@H](CCCNC(=N)N)C(=O)O)[C@@H](C)O (H-VKKRTKR-OH) | – | – | –
2.7 | CC(C)[C@H](N)C(=O)N[C@@H](CCCCN)C(=O)N[C@@H](CCCNC(=N)N)C(=O)N[C@@H](CCCNC(=N)N)C(=O)N[C@H](C(=O)N[C@@H](CCCCN)C(=O)N[C@@H](CCCNC(=N)N)C(=O)O)C(C)C (H-VKRRVKR-OH) | – | – | –
– | CC(=O)CCCCCCCCN[C@@H](CC(C)C)C(=O)N[C@@H](CC(C)C)C(=O)N[C@@H](CC(C)C)C(=O)N[C@@H](CC(C)C)C(=O)N[C@@H](CCCNC(=N)N)C(=O)N[C@H](C(=O)N[C@@H](CCCCN)C(=O)N[C@@H](CCCNC(=N)N)C(N)=O)C(C)C | 0.5 | 0.023 | IC50 (DU-145 [2]): 80 µM
– | CC(=O)N[C@@H](CC(C)C)C(=O)N[C@@H](CC(C)C)C(=O)N[C@@H](CCCN=C(N)N)C(=O)N[C@H](C(=O)N[C@@H](CCCCN)C(=O)N[C@@H](CCCN=C(N)N)C(N)=O)C(C)C | 0.9 | 0.24 | –
1.3 | N=C(N)NCCC[C@H](NC(=O)[C@H](CCCCN)NC(=O)[C@H](CO)NC(=O)[C@H](CCCNC(=N)N)NC(=O)[C@H](CCC(=O)O)NC(=O)[C@H](CCCCN)NC(=O)[C@@H](N)CCC(=O)O)C(=O)O (H-EKERSKR-OH) | – | – | –
– | CC(=O)OCCOCCOCCOCCOCCOCCOCCOCCN[C@@H](CC(C)C)C(=O)N[C@@H](CC(C)C)C(=O)N[C@@H](CC(C)C)C(=O)N[C@@H](CC(C)C)C(=O)N[C@@H](CCCNC(=N)N)C(=O)N[C@H](C(=O)N[C@@H](CCCCN)C(=O)N[C@@H](CCCNC(=N)N)C(N)=O)C(C)C | 0.48 | 0.019 | IC50 (DU-145 [2]): > 500 µM
1.3 | CC(C)C[C@H](N)C(=O)N[C@@H](CCCNC(=N)N)C(=O)N[C@@H](CCCNC(=N)N)C(=O)N[C@@H](CCCNC(=N)N)C(=O)N[C@H](C(=O)N[C@@H](CCCCN)C(=O)N[C@@H](CCCNC(=N)N)C(=O)O)C(C)C (H-LRRRVKR-OH) | – | – | –
– | CC(=O)N[C@@H](CC(C)C)C(=O)N[C@@H](CC(C)C)C(=O)N[C@@H](CC(C)C)C(=O)N[C@@H](CC(C)C)C(=O)N[C@@H](CCCNC(=N)N)C(=O)N[C@H](C(=O)N[C@@H](CCCCN)C(=O)N[C@@H](CCCNC(=N)N)C(N)=O)C(C)C (Ac-LLLLRVKR-NH2) | – | – | Activity (LNCaP [3]): Dose-dependent effect; Activity (LNCaP [4]): 79.7%; Activity (LNCaP [5]): Dose-dependent effect; growth inhibition (GI) (PC-3): inactive; Activity (LNCaP [6]): 9.3%
1 | N=C(N)NCCC[C@H](NC(=O)[C@H](CCCCN)NC(=O)[C@H](CCCCN)NC(=O)[C@H](CCCNC(=N)N)NC(=O)[C@H](CC(=O)O)NC(=O)[C@H](Cc1ccccc1)NC(=O)CN)C(=O)O (H-GFDRKKR-OH) | – | – | –
– | CC(=O)N[C@@H](CC(C)C)C(=O)N[C@@H](CC(C)C)C(=O)N[C@@H](CC(C)C)C(=O)N[C@@H](CC(C)C)C(=O)N[C@@H](CCCNC(=N)N)C(=O)N[C@H](C(=O)N[C@@H](CCCCN)C(=O)N[C@H](CCCNC(=N)N)C(N)=O)C(C)C (Ac-LLLLRVK[dR]-NH2) | – | – | IC50 (DU-145 [2]): 440 µM; IC50 (LNCaP [7]): 390 µM
– | CC(C)C[C@H](NC(=O)CCNC(=S)Nc1cccc2c1C(=O)OC21c2ccc(O)cc2Oc2cc(O)ccc21)C(=O)N[C@@H](CC(C)C)C(=O)N[C@@H](CC(C)C)C(=O)N[C@@H](CC(C)C)C(=O)N[C@@H](CCCNC(=N)N)C(=O)N[C@H](C(=O)N[C@@H](CCCCN)C(=O)N[C@@H](CCCNC(=N)N)C(N)=O)C(C)C ({X4-βAla}-LLLLRVKR-NH2) | – | – | Drug uptake (DU-145 [8]): Active
– | CC(=O)N[C@H](CC(C)C)C(=O)N[C@@H](CC(C)C)C(=O)N[C@@H](CC(C)C)C(=O)N[C@@H](CC(C)C)C(=O)N[C@@H](CCCN=C(N)N)C(=O)N[C@H](C(=O)N[C@@H](CCCCN)C(=O)N[C@@H](CCCN=C(N)N)C(N)=O)C(C)C | – | – | Stability [9]: Stable
– | NCCCC[C@H](NC(=O)[C@H](CCCCN)NC(=O)[C@H](CCCN=C(N)N)NC(=O)[C@H](CC(=O)O)NC(=O)[C@H](Cc1ccccc1)NC(=O)CN)C(=O)N[C@@H](CCCN=C(N)N)C(=O)O (H-GFDRKKR-OH) | > 1 | > 1 | –
– | CC(C)[C@H](N)C(=O)N[C@@H](CCCCN)C(=O)N[C@@H](CCCN=C(N)N)C(=O)N[C@@H](CCCN=C(N)N)C(=O)N[C@H](C(=O)N[C@@H](CCCCN)C(=O)N[C@@H](CCCN=C(N)N)C(=O)O)C(C)C (H-VKRRVKR-OH) | – | 0.002 | –
– | CC(C)C[C@H](N)C(=O)N[C@@H](CCCN=C(N)N)C(=O)N[C@@H](CCCN=C(N)N)C(=O)N[C@@H](CCCN=C(N)N)C(=O)N[C@H](C(=O)N[C@@H](CCCCN)C(=O)N[C@@H](CCCN=C(N)N)C(=O)O)C(C)C (H-LRRRVKR-OH) | 0.009 | 0.007 | –
– | CC(=O)N[C@H](CC(C)C)C(=O)N[C@@H](CC(C)C)C(=O)N[C@@H](CC(C)C)C(=O)N[C@@H](CC(C)C)C(=O)N[C@@H](CCCNC(=N)N)C(=O)N[C@H](C(=O)N[C@@H](CCCCN)C(=O)N[C@@H](CCCNC(=N)N)C(N)=O)C(C)C | – | – | Activity (LNCaP [10]): 11.8%; Activity (LNCaP [3]): Dose-dependent effect; Activity (LNCaP [5]): Dose-dependent effect; Activity (LNCaP [11]): 8.3%; Activity (LNCaP [6]): 8.4%; Activity (LNCaP [12]): 11.8%

Compound | Ratio Ki (Homo sapiens) | Ki (Furin) [µM] | Ki [1] [µM] | further results
CC(C)C[C@H](NC(=O)[C@@H](N)CC(C)C)C(=O)N[C@@H](CCCNC(=N)N)C(=O)N[C@@H](CCCNC(=N)N)C(=O)N[C@@H](C)C(=O)N[C@@H](CCCCN)C(=O)N[C@@H](CCCNC(=N)N)C(=O)O (H-LLRRAKR-OH) | 36 | – | 0.00034 | –
C[C@H](N)C(=O)N[C@@H](CCCCN)C(=O)N[C@@H](CCCNC(=N)N)C(=O)N[C@@H](CCCNC(=N)N)C(=O)N[C@H](C(=O)N[C@@H](CCCCN)C(=O)N[C@@H](CCCNC(=N)N)C(=O)O)[C@@H](C)O (H-AKRRTKR-OH) | 4.2 | – | 0.0004 | –
